{"source": "paper PMC2151501", "about": "(The Journal of General Physiology, 2006)", "key": {"[1]": {"target": "T1, inactivation-deficient hNav1.5-CW mutant Na+ channels (Homo sapiens, UniProt Q14524, A410W/L409C)", "test": "On and off rates of β4_154–167 binding at 50 mV", "assay_type": "cell-based", "in_short": "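HEK293t cells transiently co-expressing inactivation-deficient hNav1.5-CW with rat β1, whole-cell clamp at 22–24°C, holding −140 mV. Peptide was included in the pipette solution (NaF/NaCl/EGTA/HEPES, pH 7.2) at 25–250 μM. The time-dependent block at 50 mV was fitted single-exponentially. 1/τ was plotted against concentration and fitted by linear regression: slope gave kon, intercept gave koff; n = 5.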"}, "[2]": {"target": "T2, hNav1.5-CW inactivation-deficient mutant Na+ channels (Homo sapiens, UniProt Q14524, A410W/L409C)", "test": "Use-dependent block during repetitive pulses", "assay_type": "cell-based", "conditions": "for use-dependent block of peak currents, 20 ms pulses: β4_154–167 n = 6, acetyl-KIFMK-amide n = 5"}, "[3]": {"tested_on": "Na+ channels in dissociated neurons", "conditions": "ref Grieco and Raman, 2004; cited from earlier work"}, "[4]": {"tested_on": "voltage-gated Na+ channels", "conditions": "ref Catterall, 1980; Wang and Wang, 2003; Strichartz, et al., 1987; cited from earlier work"}, "[5]": {"target": "hNav1.5-CW/F1760K mutant Na+ channels (Homo sapiens, UniProt Q14524, A410W/F1760K/L409C)", "conditions": "ref Wang and Wang, cited from earlier work"}, "[6]": {"tested_on": "Shaker K+ channels", "conditions": "50 mV, ref Murrell-Lagnado and Aldrich, 1993; cited from earlier work"}, "[7]": {"target": "T2, hNav1.5-CW inactivation-deficient mutant Na+ channels", "test": "Unblocking upon repolarization, two-pulse protocol", "assay_type": "cell-based", "conditions": "2 mM in pipette", "in_short": "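Whole-cell hNav1.5-CW currents were recorded in HEK293t cells at room temperature with 2 mM peptide in the pipette. A two-pulse protocol with a 10-ms interpulse interval was used. Peak current amplitude at the second pulse was compared with that at the first.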"}, "[8]": {"tested_on": "inactivation-deficient rNav1.2 Na+ channels", "conditions": "ref Eaholtz et al., 1994; Tang et al., 1996; Wang and Wang, 2005; cited from earlier work"}, "[9]": {"target": "T1, inactivation-deficient hNav1.5-CW mutant Na+ channels", "test": "Resurgent Na+ currents near the activation threshold", "assay_type": "cell-based", "conditions": "2 mM in pipette, −80 to −20 mV, five cells", "in_short": "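Whole-cell recording at room temperature (22–24°C) from transfected HEK293t cells expressing hNav1.5-CW plus rat β1, with 2 mM acetyl-peptide in the internal solution. After the test pulse, tail currents were recorded at −80 to −20 mV in 20-mV steps. Bath: 65 mM NaCl, 85 mM choline Cl, 2 mM CaCl2, 10 mM HEPES, pH 7.4. Five cells.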"}, "[10]": {"target": "T3, inactivation-deficient hNav1.5-L409C/A410W (hNav1.5-CW) Na+ channels (Homo sapiens, UniProt Q14524, A410W/L409C)", "conditions": "ref Eaholtz et al., 1994; Tang et al., 1996; Wang and Wang, 2005; cited from earlier work"}, "[11]": {"target": "T3, inactivation-deficient hNav1.5-L409C/A410W (hNav1.5-CW) Na+ channels", "assay_type": "cell-based", "conditions": "intracellular peptide, 50 mV; 25–250 μM for β4_154–167", "in_short": "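Transiently transfected HEK293t cells (calcium phosphate; CD8 bead selection; used 1–4 d) expressing hNav1.5-L409C/A410W with rat β1. Peptide at 25–250 μM was dialysed via the pipette. Whole-cell currents were recorded at 50 mV from −140 mV holding, at 22–24°C. Decay was fitted with a single exponential. Steady-state block was taken ∼30 min after break-in.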"}, "[12]": {"tested_on": "BTX-modified wild-type hNav1.5 Na+ channels", "test": "Time-dependent block of BTX-modified wild-type Na+ currents", "assay_type": "cell-based", "conditions": "4 μM BTX; acetyl-KIFMK-amide 2 mM, β4_154–167 1 mM, after 2,000 pulses", "in_short": "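Channels were modified by 4 μM BTX (final, from 0.5 mM DMSO stock) in the pipette, which also held either 2 mM acetyl-KIFMK-amide or 1 mM peptide. Cells were held at −140 mV and depolarized to 50 mV. The maintained-to-peak current ratio at 50 mV was measured. Five to six cells.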"}, "[13]": {"conditions": "2 mM in pipette, 50 mV/20 ms at 1 Hz"}}, "note": "“Also recorded” adds a separate entry of the source. No end group written: not given here.", "data": [{"substance": "KKLITFILKKTREK [β4_154–167]", "values": [{"measurement": "koff", "setting": "[1]; read-out: off rate (koff) of binding", "result": 49.1, "unit": "s⁻¹"}, {"measurement": "kon", "setting": "[1]; read-out: on rate (kon) of binding", "result": "1.01e+07", "unit": "M⁻¹ s⁻¹"}, {"measurement": "use-dependent block of peak currents, 20 ms pulses", "setting": "[2]; [13]", "result": "2.9 ± 1.6", "unit": "%"}]}, {"substance": "β-pompilidotoxin", "values": [{"measurement": "effect on fast inactivation gating (in words)", "setting": "[3]", "result": "slowed the fast inactivation gating considerably"}]}, {"substance": "Batrachotoxin [BTX]", "values": [{"measurement": "effect of BTX on voltage-gated Na+ channels (in words)", "setting": "[4]", "result": "eliminates the fast inactivation of voltage-gated Na^+ channels"}, {"measurement": "sensitivity of hNav1.5-CW/F1760K to BTX (in words)", "setting": "[5]; 2003", "result": "BTX-resistant"}]}, {"substance": "ShB peptide: the first 20 amino acids on the NH2 terminus of the Shaker channel (MAAVAGLYGLGEDRQHRKKQ; UniProt P08510 1-20, looked up, fragment)", "values": [{"measurement": "koff", "setting": "[6]", "result": 13.8, "unit": "s⁻¹"}]}, {"substance": "acetyl-KIFMK-amide", "values": [{"measurement": "effect of hNav1.5-F1760K on time-dependent block (in words)", "setting": "[5]; hNav1.5-F1760K, 2005", "result": "hinders its time-dependent block"}, {"measurement": "effect of hNav1.5-F1760K on use-dependent block (in words)", "setting": "[5]; hNav1.5-F1760K, 2005", "result": "abolishes the use-dependent block"}, {"measurement": "additional use-dependent block on outward peak and inward tail currents", "setting": "[2]; [13]", "result": "~65", "unit": "%"}, {"measurement": "tail current decay relative to β4_154–167", "setting": "[2]; [13]", "result": "four times faster"}, {"measurement": "use-dependent block of peak currents, 20 ms pulses", "setting": "[2]; [13]", "result": "62.4 ± 3.1", "unit": "%"}, {"measurement": "use-dependent block, 3 ms pulses", "setting": "[2]; 2 mM in pipette, repetitive pulses, 3 ms, n = 5", "result": "28.5 ± 0.4", "unit": "%"}, {"measurement": "fitted τ of use-dependent block, 1 ms pulses", "setting": "[2]; 50 mV for 1 ms at 1 Hz, n = 5", "result": 27.1, "unit": "pulses"}, {"measurement": "use-dependent block, 1 ms pulses", "setting": "[2]; 50 mV for 1 ms at 1 Hz, n = 5", "result": "15.5 ± 0.4", "unit": "%"}, {"measurement": "fitted τ of use-dependent block, 3 ms pulses", "setting": "[2]; repetitive pulses, 3 ms, n = 5", "result": 14.5, "unit": "pulses"}, {"measurement": "tail current decay τ, short test pulse", "setting": "[7]; short test pulse, n = 6", "result": "0.23 ± 0.02", "unit": "ms"}, {"measurement": "unblocking upon repolarization (in words)", "setting": "[7]; −140 mV, two-pulse protocol, 10-ms interval, six cells", "result": "also occurred rapidly"}, {"measurement": "restoration of fast inactivation, rNav1.2 (in words)", "setting": "[8]", "result": "can restore fast inactivation"}, {"measurement": "resurgent tail currents near activation threshold (in words), acetyl-KIFMK-amide", "setting": "[9]", "result": "elicited robust resurgent currents"}, {"measurement": "restoration of fast inactivation, inactivation-deficient hNav1.5 (in words)", "setting": "[10]", "result": "can restore fast inactivation"}, {"measurement": "time-dependent block of inactivation-deficient Na+ currents (in words)", "setting": "[11]", "result": "restored the fast inactivation phenotype in hNav1.5 inactivation-deficient Na^+ channels"}, {"measurement": "block of BTX-modified open Na+ channels (in words)", "setting": "[12]", "result": "resistant to β4_154–167 and acetyl-KIFMK-amide block; also recorded: little time-dependent block was found"}]}]}
